Laboratory results published in ChEMBL document CHEMBL1177691, “Antineoplastic agents 582. Part 1: Isolation and structure of a cyclobutane-type sesquiterpene cancer cell growth inhibitor from Coprinus cinereus (Coprinaceae)” (2010).
In brackets after ≈: the same amount, converted by molar mass. Activity calls are given as the source filed them. The calls are words filed in the database; no cut-off is given here.

Legend:
[1] = tested on: Stenotrophomonas maltophilia; experiment: Antimicrobial activity against Stenotrophomonas maltophilia ATCC 13637 at 64 ug/ml by broth microdilution assay; assay type: functional, organism-based
Outline: (§1)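 Broth microdilution susceptibility testing following NCCLS approved standards: M27-A (yeast method) and M7-A4. Each compound was tested at a single concentration of 64 μg/ml for growth inhibition of the listed strains: S. maltophilia ATCC 13637, M. luteus Presque Isle 456, S. aureus ATCC 29213, E. coli ATCC 25922, E. cloacae ATCC 13047, E. faecalis ATCC 29212, C. albicans ATCC 90028 and C. neoformans ATCC 90112.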

Micrococcus luteus = experiment: Antimicrobial activity against Micrococcus luteus Presque Isle 456 at 64 ug/ml by broth microdilution assay; assay type: functional, organism-based; outline: as §1
Staphylococcus aureus = experiment: Antimicrobial activity against Staphylococcus aureus ATCC 29213 at 64 ug/ml by broth microdilution assay; assay type: functional, organism-based; outline: as §1
Escherichia coli = experiment: Antimicrobial activity against Escherichia coli ATCC 25922 at 64 ug/ml by broth microdilution assay; assay type: functional, organism-based; outline: as §1
Enterobacter cloacae = experiment: Antimicrobial activity against Enterobacter cloacae ATCC 13047 at 64 ug/ml by broth microdilution assay; assay type: functional, organism-based; outline: as §1
Enterococcus faecalis = experiment: Antimicrobial activity against Enterococcus faecalis ATCC 29212 at 64 ug/ml by broth microdilution assay; assay type: functional, organism-based; outline: as §1
Candida albicans = experiment: Antimicrobial activity against Candida albicans ATCC 90028 at 64 ug/ml by broth microdilution assay; assay type: functional, organism-based; outline: as §1
Cryptococcus neoformans = experiment: Antimicrobial activity against Cryptococcus neoformans ATCC 90112 at 64 ug/ml by broth microdilution assay; assay type: functional, organism-based; outline: as §1
P388 = experiment: Antitumor activity against mouse P388 cells after 48 hrs by Sulforhodamine B; assay type: functional; conditions: P388, 48 h, read-out: ED50 (the source's name)

EC50 (P388) [µg/mL]	SMILES	Activity [1]	Activity (Micrococcus luteus)	Activity (Staphylococcus aureus)	Activity (Escherichia coli)	Activity (Enterobacter cloacae)	Activity (Enterococcus faecalis)	Activity (Candida albicans)	Activity (Cryptococcus neoformans)
–	CC1(C)C[C@H]2[C@H](O)C(CO)=C3[C@H](O)C[C@]3(C)[C@H]2C1	inactive	inactive	inactive	inactive	inactive	inactive	inactive	inactive
5.3 (≈ 21 µM)	C/C(C=O)=C1/CC[C@@]1(C)[C@@H]1C[C@](C)(CO)C[C@H]1O	inactive	inactive	inactive	inactive	inactive	inactive	inactive	inactive
–	C=C1[C@H](O)[C@H]2C[C@](C)(CO)CC2=C(C)C12CC2	inactive	inactive	inactive	inactive	inactive	inactive	inactive	inactive
